In ChEMBL document CHEMBL5380839, “Design and Pharmacological Characterization of α4β1 Integrin Cyclopeptide Agonists: Computational Investigation of Ligand Determinants for Agonism versus Antagonism” (J Med Chem, 2023):
Starred links: 1 amine or outer side, 2 acyl side, 3 side chain; linkers in the order of their positions; H or OH if unused. Positions of bridges follow the written chain, without caps; N, C: chain ends. Non-standard residues stand in square brackets, D forms with d. Residues, ends and D or L forms follow the SMILES beside them. Groups on a side chain read outwards from the residue. *: point of attachment. dPhe(4-NH2) = Nc1ccc(C[C@@H](N)C(=O)O)cc1; Phe(4-NH2) = Nc1ccc(C[C@H](N)C(=O)O)cc1; X1 = O=C(Cc1ccc(N[*:1])cc1)[*:2]; NH(2-Me-phenyl) = Cc1ccccc1N*; Phg = N[C@H](C(=O)O)c1ccccc1; d(β3hA) = C[C@@H](N)CC(=O)O; CO = O=C([*:1])[*:2]; NHPr = CCCN*

Legend:
Integrin alpha-M/beta-2 [1] = biological target: T1, Integrin alpha-M/beta-2 (Homo sapiens, UniProt P05107+P11215); assay: Binding affinity to alphaMbeta2 integrin receptor (unknown origin) preincubated for 30 mins followed by 30 mins incubation in fibrinogen coated wells by fluorescence based assay; format: protein-complex assay
T1 sequence (P05107 23-769 limits assumed, other chains not shown): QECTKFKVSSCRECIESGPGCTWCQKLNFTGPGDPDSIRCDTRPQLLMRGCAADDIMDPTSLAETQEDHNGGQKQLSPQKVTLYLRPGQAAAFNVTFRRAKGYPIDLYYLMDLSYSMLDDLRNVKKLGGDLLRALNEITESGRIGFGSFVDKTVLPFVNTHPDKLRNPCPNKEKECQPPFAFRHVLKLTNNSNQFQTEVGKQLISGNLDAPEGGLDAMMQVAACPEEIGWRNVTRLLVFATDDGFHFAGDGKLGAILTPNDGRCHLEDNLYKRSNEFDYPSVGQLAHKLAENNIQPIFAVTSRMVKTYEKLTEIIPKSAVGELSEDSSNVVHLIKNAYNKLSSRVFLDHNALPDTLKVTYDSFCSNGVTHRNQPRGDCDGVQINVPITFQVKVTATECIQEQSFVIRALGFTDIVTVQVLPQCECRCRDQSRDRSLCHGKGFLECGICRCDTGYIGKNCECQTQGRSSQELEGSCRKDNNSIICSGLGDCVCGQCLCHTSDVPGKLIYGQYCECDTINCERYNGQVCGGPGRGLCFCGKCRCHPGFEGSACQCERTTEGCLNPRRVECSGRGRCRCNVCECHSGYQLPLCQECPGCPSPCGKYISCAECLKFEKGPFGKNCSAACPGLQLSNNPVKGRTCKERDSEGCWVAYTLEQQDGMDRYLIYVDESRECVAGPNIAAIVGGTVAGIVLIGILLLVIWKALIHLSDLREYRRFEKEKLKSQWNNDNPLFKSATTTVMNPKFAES

[2] = biological target: T2, Integrin alpha4/beta7 complex (Homo sapiens, UniProt P26010+P48169); assay: Binding affinity to alpha4beta7 integrin receptor (unknown origin) preincubated for 30 mins followed by 30 mins incubation in mucosal vascular add-ressin cell adhesion molecule 1 coated wells by fluorescence based assay; format: protein-complex assay
T2 sequence (P48169 whole entry): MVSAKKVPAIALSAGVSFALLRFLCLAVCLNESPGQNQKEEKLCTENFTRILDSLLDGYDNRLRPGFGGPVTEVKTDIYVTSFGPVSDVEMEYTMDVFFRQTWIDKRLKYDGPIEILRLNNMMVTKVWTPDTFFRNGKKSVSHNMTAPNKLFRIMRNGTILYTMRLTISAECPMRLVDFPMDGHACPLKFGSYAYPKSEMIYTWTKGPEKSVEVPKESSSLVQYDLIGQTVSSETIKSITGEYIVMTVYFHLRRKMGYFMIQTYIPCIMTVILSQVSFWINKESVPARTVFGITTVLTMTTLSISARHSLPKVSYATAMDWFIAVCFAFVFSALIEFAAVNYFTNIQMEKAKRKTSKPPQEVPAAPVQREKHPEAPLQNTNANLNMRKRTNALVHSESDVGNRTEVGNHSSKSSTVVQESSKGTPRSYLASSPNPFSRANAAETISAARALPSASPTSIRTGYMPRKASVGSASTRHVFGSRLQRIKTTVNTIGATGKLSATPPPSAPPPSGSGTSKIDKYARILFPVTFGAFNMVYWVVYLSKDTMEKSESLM
T2 sequence (P26010 whole entry): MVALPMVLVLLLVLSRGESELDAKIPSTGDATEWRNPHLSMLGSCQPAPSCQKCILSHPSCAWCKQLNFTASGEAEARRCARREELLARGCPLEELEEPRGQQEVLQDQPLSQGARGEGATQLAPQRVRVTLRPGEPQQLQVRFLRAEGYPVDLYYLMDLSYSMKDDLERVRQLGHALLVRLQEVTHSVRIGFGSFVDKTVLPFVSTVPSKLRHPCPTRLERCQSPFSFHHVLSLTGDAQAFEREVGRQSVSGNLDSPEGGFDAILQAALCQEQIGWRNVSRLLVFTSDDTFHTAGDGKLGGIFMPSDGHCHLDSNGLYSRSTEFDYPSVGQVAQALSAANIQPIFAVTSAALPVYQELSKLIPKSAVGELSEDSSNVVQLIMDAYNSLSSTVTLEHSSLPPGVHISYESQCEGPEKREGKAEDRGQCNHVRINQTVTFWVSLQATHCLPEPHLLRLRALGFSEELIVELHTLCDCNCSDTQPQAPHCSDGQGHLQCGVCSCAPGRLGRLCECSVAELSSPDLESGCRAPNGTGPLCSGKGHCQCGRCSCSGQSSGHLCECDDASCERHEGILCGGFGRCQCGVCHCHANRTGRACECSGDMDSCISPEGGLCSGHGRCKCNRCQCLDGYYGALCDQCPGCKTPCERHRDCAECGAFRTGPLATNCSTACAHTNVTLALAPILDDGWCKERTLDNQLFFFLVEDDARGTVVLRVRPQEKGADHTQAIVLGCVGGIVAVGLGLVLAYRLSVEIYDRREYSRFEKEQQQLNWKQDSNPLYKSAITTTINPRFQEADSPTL

Integrin alpha-4/beta-1 [3] = biological target: T3, Integrin alpha-4/beta-1 (Homo sapiens, UniProt P05556+P13612); assay: Agonist activity at alpha4beta1 integrin receptor in human Jurkat E6.1 cells assessed as inhibition of fibronectin-induced cell adhesion pre-incubated for 30 mins followed by 30 mins incubation in fibronectin coated wells by fluorescence plate reader assay; format: cell-based
T3 sequence (P05556 whole entry): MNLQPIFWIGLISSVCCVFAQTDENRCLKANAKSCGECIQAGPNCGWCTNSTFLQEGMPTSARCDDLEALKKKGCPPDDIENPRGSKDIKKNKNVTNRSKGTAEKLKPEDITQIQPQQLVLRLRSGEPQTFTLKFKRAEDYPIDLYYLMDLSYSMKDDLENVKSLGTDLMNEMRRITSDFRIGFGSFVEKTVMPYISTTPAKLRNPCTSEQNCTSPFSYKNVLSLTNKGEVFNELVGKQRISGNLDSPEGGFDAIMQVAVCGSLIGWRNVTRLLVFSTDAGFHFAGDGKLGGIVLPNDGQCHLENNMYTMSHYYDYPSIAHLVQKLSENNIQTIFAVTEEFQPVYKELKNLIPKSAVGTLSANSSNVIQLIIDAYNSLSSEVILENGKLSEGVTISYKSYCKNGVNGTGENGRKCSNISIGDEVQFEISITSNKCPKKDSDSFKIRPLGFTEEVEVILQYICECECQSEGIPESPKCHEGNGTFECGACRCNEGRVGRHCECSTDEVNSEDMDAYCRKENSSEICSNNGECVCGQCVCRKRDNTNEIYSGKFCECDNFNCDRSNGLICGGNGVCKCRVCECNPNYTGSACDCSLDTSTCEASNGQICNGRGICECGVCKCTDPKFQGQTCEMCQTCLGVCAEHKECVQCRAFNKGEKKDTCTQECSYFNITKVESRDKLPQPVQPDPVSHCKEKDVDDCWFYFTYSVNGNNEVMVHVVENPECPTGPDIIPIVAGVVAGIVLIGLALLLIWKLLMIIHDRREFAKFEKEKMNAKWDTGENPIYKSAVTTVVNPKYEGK
T3 sequence (P13612 whole entry): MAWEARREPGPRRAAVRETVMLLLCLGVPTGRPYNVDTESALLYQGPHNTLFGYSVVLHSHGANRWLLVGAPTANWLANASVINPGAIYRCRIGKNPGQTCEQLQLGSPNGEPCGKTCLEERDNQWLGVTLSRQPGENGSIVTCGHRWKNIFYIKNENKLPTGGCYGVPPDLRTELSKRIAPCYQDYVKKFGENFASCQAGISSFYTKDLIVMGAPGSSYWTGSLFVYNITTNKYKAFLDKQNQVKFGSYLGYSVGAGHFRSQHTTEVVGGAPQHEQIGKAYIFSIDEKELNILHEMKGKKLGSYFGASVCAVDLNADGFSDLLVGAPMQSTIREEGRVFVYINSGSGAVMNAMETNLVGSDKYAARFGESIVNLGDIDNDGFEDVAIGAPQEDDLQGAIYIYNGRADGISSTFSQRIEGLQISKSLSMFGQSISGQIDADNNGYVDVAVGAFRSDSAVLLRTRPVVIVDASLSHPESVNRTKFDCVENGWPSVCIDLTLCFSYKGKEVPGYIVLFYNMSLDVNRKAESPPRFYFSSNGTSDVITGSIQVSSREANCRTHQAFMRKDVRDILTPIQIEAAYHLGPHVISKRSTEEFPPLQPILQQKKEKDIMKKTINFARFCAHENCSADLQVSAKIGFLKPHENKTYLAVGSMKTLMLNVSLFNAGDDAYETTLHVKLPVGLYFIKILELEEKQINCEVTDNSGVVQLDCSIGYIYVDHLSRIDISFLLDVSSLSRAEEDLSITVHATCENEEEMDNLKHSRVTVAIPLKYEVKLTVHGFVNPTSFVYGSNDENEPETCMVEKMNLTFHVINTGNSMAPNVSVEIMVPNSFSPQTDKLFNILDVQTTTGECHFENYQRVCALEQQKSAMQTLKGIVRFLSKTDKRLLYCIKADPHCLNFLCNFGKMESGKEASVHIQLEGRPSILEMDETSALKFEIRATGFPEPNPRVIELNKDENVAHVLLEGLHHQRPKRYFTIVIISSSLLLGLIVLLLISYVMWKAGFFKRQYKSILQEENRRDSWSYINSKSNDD

[4] = biological target: T2, Integrin alpha4/beta7 complex; assay: Agonist activity at alpha4beta7 integrin receptor in human RPMI-8866 cells assessed as inhibition of mucosal vascular add-ressin cell adhesion molecule 1-induced cell adhesion pre-incubated for 30 mins followed by 30 mins incubation in mucosal vascular add-ressin cell adhesion molecule 1 coated wells by fluorescence plate reader assay; format: cell-based
Integrin alpha-M/beta-2 [5] = biological target: T1, Integrin alpha-M/beta-2; assay: Agonist activity at alphaMbeta2 integrin receptor in human HL-60 cells assessed as inhibition of fibrinogen-induced cell adhesion pre-incubated for 30 mins followed by 30 mins incubation in fibrinogen coated wells by fluorescence plate reader assay; format: cell-based
[6] = Stability in mouse serum assessed as parent compound remaining incubated upto 3 hrs by RP HPLC analysis; format: ADME, cell-free; settings: read-out: Stability
In short: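 Peptide stock (10 mM in Tris buffer pH 7.4) diluted 1:20 into mouse serum and held at 37 °C. […] Remaining peptide in the supernatant measured by RP HPLC. Triplicate, repeated three times.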

Integrin alpha-5/beta-1 = Integrin alpha-5/beta-1 (Homo sapiens, UniProt P05556+P08648); assay: Binding affinity to alpha5beta1 integrin receptor (unknown origin) preincubated for 30 mins followed by 30 mins incubation in fibronectin coated wells by fluorescence based assay; format: protein-complex assay
Integrin alpha-4/beta-1 [7] = biological target: T3, Integrin alpha-4/beta-1; assay: Binding affinity to alpha4beta1 integrin receptor (unknown origin) preincubated for 30 mins followed by 30 mins incubation in fibronectin coated wells by fluorescence based assay; format: protein-complex assay
Integrin alpha-4/beta-1 [8] = biological target: T3, Integrin alpha-4/beta-1; assay: Binding affinity to alpha4beta1 integrin receptor (unknown origin) preincubated for 30 mins followed by 30 mins incubation in vascular cell adhesion molecule 1-induced cell adhesion coated wells by fluorescence based assay; format: protein-complex assay

Cc1ccccc1NC(=O)Nc1ccc(CC(=O)N[C@@H](CC(C)C)C(=O)N[C@@H](CC(=O)O)C(=O)N[C@H](C(=O)N2CCC[C@H]2C(=O)O)C(C)C)cc1 ({NH(2-Me-phenyl)-CO}-[X1]LDVP-OH)
IC50 (Integrin alpha-M/beta-2 [1]): > 1 µM | IC50 [2]: > 1 µM

Cc1ccccc1NC(=O)Nc1ccc(C[C@H]2NC(=O)C[C@@H](C)NC(=O)[C@H](C(C)C)NC(=O)[C@H](CC(=O)O)NC(=O)[C@H](CC(C)C)NC2=O)cc1 (cyclo(DV[d(β3hA)][dPhe(4-NH2)]([CO-NH(2-Me-phenyl)])L))
EC50 (Integrin alpha-4/beta-1 [3]): > 5 µM

Cc1ccccc1NC(=O)N1C(=O)CC1CC(=O)O (centres undefined)
EC50 [4]: > 5 µM | EC50 (Integrin alpha-M/beta-2 [5]): > 5 µM

Cc1ccccc1NC(=O)N1C(=O)CC1CC(=O)NCC(=O)O (centres undefined)
EC50 [4]: > 5 µM | EC50 (Integrin alpha-M/beta-2 [5]): > 5 µM

Cc1ccccc1NC(=O)Nc1ccc(C[C@H]2NC(=O)C[C@@H](C(=O)O)NC(=O)[C@H](C(C)C)NC(=O)[C@H](CC(=O)O)NC(=O)[C@H](CC(C)C)NC2=O)cc1 ([dPhe(4-NH2)]([CO-NH(2-Me-phenyl)])LDVD-OH; lactam N-5)
remaining at 3 h [6]: > 85%

Cc1ccccc1NC(=O)Nc1ccc(C[C@H]2NC(=O)C[C@@H](C(=O)O)NC(=O)[C@H](c3ccccc3)NC(=O)[C@H](CC(=O)O)NC(=O)[C@H](CC(C)C)NC2=O)cc1 ([dPhe(4-NH2)]([CO-NH(2-Me-phenyl)])LD[Phg]D-OH; lactam N-5)
EC50 (Integrin alpha-4/beta-1 [3]): > 5 µM

Cc1ccccc1NC(=O)Nc1ccc(C[C@@H]2NC(=O)C[C@@H](C)NC(=O)[C@H](C(C)C)NC(=O)[C@H](CC(=O)O)NC(=O)[C@H](CC(C)C)NC2=O)cc1 (cyclo([Phe(4-NH2)]([CO-NH(2-Me-phenyl)])LDV[d(β3hA)]))
EC50 (Integrin alpha-4/beta-1 [3]): > 5 µM

Cc1ccccc1NC(=O)Nc1ccc(C[C@@H]2NC(=O)C[C@@H](C(=O)O)NC(=O)[C@H](C(C)C)NC(=O)[C@H](CC(=O)O)NC(=O)[C@H](CC(C)C)NC2=O)cc1 ([Phe(4-NH2)]([CO-NH(2-Me-phenyl)])LDVD-OH; lactam N-5)
remaining at 3 h [6]: > 85%

Cc1ccccc1NC(=O)Nc1ccc(C[C@@H]2NC(=O)C[C@@H](C(=O)O)NC(=O)[C@H](C(C)C)NC(=O)[C@H](C)NC(=O)[C@H](Cc3ccccc3)NC2=O)cc1 ([Phe(4-NH2)]([CO-NH(2-Me-phenyl)])FAVD-OH; lactam N-5)
EC50 (Integrin alpha-4/beta-1 [3]): 1.06 µM | IC50 (Integrin alpha-5/beta-1): > 5 µM | IC50 (Integrin alpha-4/beta-1 [7]): 0.976 µM | IC50 (Integrin alpha-M/beta-2 [1]): > 5 µM | IC50 [2]: > 5 µM | IC50 (Integrin alpha-4/beta-1 [8]): 0.899 µM

CCCNC(=O)[C@@H]1CC(=O)N[C@@H](Cc2ccc(NC(=O)Nc3ccccc3C)cc2)C(=O)N[C@@H](CC(C)C)C(=O)N[C@@H](CC(=O)O)C(=O)N[C@@H](C(C)C)C(=O)N1 ([Phe(4-NH2)]([CO-NH(2-Me-phenyl)])LDVD-NHPr; lactam N-5)
EC50 (Integrin alpha-4/beta-1 [3]): > 5 µM

Cc1ccccc1NC(=O)Nc1ccc(C[C@@H]2NC(=O)C[C@@H](C(=O)O)NC(=O)[C@H](C(C)C)NC(=O)[C@H](CC(=O)O)NC(=O)[C@H](Cc3ccccc3)NC2=O)cc1 ([Phe(4-NH2)]([CO-NH(2-Me-phenyl)])FDVD-OH; lactam N-5)
EC50 (Integrin alpha-4/beta-1 [3]): > 5 µM
